# pIC50: −log10 of the molar value. Entries after “also recorded” stand apart in the source; their conditions may differ. Where two headings read alike, the source gives them in different places.
# How the values were obtained:
# CMG2 = biological target: T1, CMG2 (Homo sapiens, UniProt P58335, C175A/R40C); experiment: CMG2-Protective antigen; assay type: binding; conditions: for inhibitory activity in CMG2 FRET assay: concentrations up to 300 μM
# T1 sequence (P58335 40-217 R40C/C175A): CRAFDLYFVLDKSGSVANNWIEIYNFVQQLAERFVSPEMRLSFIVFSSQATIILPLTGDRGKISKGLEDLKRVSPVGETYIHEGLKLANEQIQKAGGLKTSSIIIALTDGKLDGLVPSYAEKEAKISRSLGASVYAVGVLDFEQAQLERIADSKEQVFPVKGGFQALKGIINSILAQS
# [1] = cited from earlier work
# [2] = test system: human dermal microvascular endothelial cells (HMVEC-d); experiment: Endothelial cell migration assay; assay type: cell-based; conditions: ex vivo endothelial cell migration assay
# Procedure, shortened: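 HMVEC-d kept in EGM-2 and used before passage 7, resuspended in EBM with 0.1% BSA. 20,000 cells were placed on fibronectin-coated 8.0 μm-pore polycarbonate transwell inserts over full-serum (5%) medium with or without test compound, and left to migrate 4 h. Top-side cells were removed, membranes fixed and Diff-Quick stained, and 4 10X fields counted. Counts were normalized to no-treatment control, with IC50 from a binding-isotherm fit. Two experiments, n=3 each.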
# HMVEC-d cells = experiment: Endothelial cell proliferation assay; assay type: cell-based, human; conditions: at doses that inhibited migration, 24 and 72 hours
# bFGF-driven angiogenesis = experiment: Mouse corneal micropocket assay; assay type: in vivo, C57BL/6J mice; conditions: mice
# Procedure, shortened: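 Pellets with 80 ng bFGF were implanted in C57BL/6J corneas, five mice per group. Test compound was given daily by oral gavage at 20 mg/kg in 5% ethanol, or IP at 10 mg/kg/day in 2.5% DMSO, 5% Cremophor EL, 5% Tween-80, 7.5% N-methyl-2-pyrrolidone, 0.9% NaCl. Controls received vehicle. Dosing began at implantation, and vascular area was measured by slit lamp on postoperative day 5 (~10 eyes/group, t-test).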
# [3] = cited from earlier work; remark: listed apart in the source
# [4] = IP and orally at doses up to 30 mg/kg/day; cited from earlier work
# angiogenesis [5] = conditions: cited from earlier work
# DNA polymerases = conditions: certain DNA polymerases; cited from earlier work
# H+, K+, ATPase = conditions: cited from earlier work
# Caco-2 monolayers = conditions: cited from earlier work
# angiogenesis [6] = conditions: therapeutic concentrations; cited from earlier work
compound,measurement,setting,value
Protocatechillic acid,pIC50,CMG2,< 3.52
O=C(OC[C@H]1O[C@@H](OC(=O)c2cc(O)c(O)c(OC(=O)c3cc(O)c(O)c(O)c3)c2)[C@H](OC(=O)c2cc(O)c(O)c(OC(=O)c3cc(O)c(O)c(O)c3)c2)[C@@H](OC(=O)c2cc(O)c(O)c(OC(=O)c3cc(O)c(O)c(O)c3)c2)[C@@H]1OC(=O)c1cc(O)c(O)c(OC(=O)c2cc(O)c(O)c(O)c2)c1)c1cc(O)c(O)c(OC(=O)c2cc(O)c(O)c(O)c2)c1 [Tannic acid],toxicity upon administration in mice,[1],toxic effects
"O=C(OC[C@H]1O[C@@H](OC(=O)c2cc(O)c(O)c(O)c2)[C@H](OC(=O)c2cc(O)c(O)c(O)c2)[C@@H](OC(=O)c2cc(O)c(O)c(O)c2)[C@@H]1OC(=O)c1cc(O)c(O)c(O)c1)c1cc(O)c(O)c(O)c1 [PGG, 1,2,3,4,6-penta-O-galloyl-β-D-glucopyranose]",activity of HPLC fractions in the FRET assay,"CMG2; fractions of the ""tannic acid"" sample",active
same,IC50 (in words),CMG2; in vitro FRET binding assay,submicromolar
same,IC50 of endothelial cell migration (in words),[2],submicromolar
same,cytotoxic or cytostatic effects,HMVEC-d cells,no cytotoxic or cytostatic effects
same,inhibition of bFGF-driven angiogenesis,"bFGF-driven angiogenesis; 10 mg/kg IP, 80 ng bFGF pellet",significantly inhibited
same,inhibition of bFGF-driven angiogenesis (vessel area),"bFGF-driven angiogenesis; 20 mg/kg/day by oral gavage, 80 ng bFGF pellet, day 5",significantly inhibited; also recorded: statistically significant
same,"signs of toxicity (weight loss, hunched posture, behavioral abnormalities)",bFGF-driven angiogenesis; 10 mg/kg IP or 20 mg/kg/day oral,no obvious signs of toxicity
same,plasma concentrations,[3]; intraperitoneal administration,single-digit micromolar
same,plasma concentrations,[3]; oral administration,submicromolar
same,circulating concentrations,"[3]; oral dose of 80 mg/kg, experimental animals",< 1 µM
same,ill effects,[4],without ill effects
same,dose at which antiangiogenic activity has been evoked,angiogenesis [5],4 mg/kg
same,IC50 (in words),DNA polymerases,submicromolar
same,IC50 (in words),"H+, K+, ATPase",submicromolar
same,nature of transport,Caco-2 monolayers,saturable
COC(=O)c1cc(O)c(O)c(O)c1 [Methyl Gallate],inhibitory activity in CMG2 FRET assay,CMG2,None of these compounds exhibited any inhibitory activity
COc1ccc2[nH]c([S+]([O-])Cc3ncc(C)c(OC)c3C)nc2c1 (centres unmarked) [omeprazole],inhibition of angiogenesis,angiogenesis [6],fails to inhibit angiogenesis
CCCOC(=O)c1cc(O)c(O)c(O)c1 [Propyl Gallate],inhibitory activity in CMG2 FRET assay,CMG2,None of these compounds exhibited any inhibitory activity
